Test results from PubChem BioAssay.
Results filed as inconclusive are left out. Calls of active or inactive are those of the source.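 The calls were made as follows, unless noted: active = inhibition over a set limit, the all-compound mean plus 3 SD, in both replicate runs; inconclusive = over that limit in just one replicate run; inactive = at or under that limit in both runs.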

Legend:
[1] = S. cerevisiae growth inhibition in permissive medium (OD615), pilot counter-assay for S. cerevisiae lifespan shortening project, permissive growth control (AID 705;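 active = growth inhibition above 25% in both replicates, a cutoff set 3 SD above the mean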); conditions: OD615, 24 h, at 10 µM, stronger effect = higher value
Method in brief: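 assay system = Saccharomyces cerevisiae strain carrying genetically modified DeaD replicative-lifespan system | technique = absorbance (optical density) at 615 nm | buffer or medium = permissive raffinose/galactose medium | timing = cells pre-grown 4 h, then 24 h compound exposure, 30 °C humidified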

[2] = S. cerevisiae growth inhibition in restrictive medium, OD615, pilot screen, restrictive growth control, yeast lifespan reduction project (AID 706;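 active = growth inhibition above a set limit, 3 SD over mean compound inhibition, in both replicates, cut at about 43% in these data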;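 also: modified DeaD lifespan yeast strain shifted to restrictive glucose medium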); conditions: OD615, 48 h, at 10 µM, stronger effect = higher value
Method in brief: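 System: modified S. cerevisiae. Buffer or medium: CSMM-D glucose medium. Incubation: 4 h pre-growth plus 48 h compound exposure, 30 °C. Detection: absorbance (optical density) measured at 615 nm.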

[3] = doxorubicin toxicity protection in MRP-1 cells – H69AR cells, CellTiter-Glo, duplicate, MRP-1 activator project, pilot screen (AID 807;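 active = viability increase at or above a cutoff of the median across tested compounds plus 3 SD, cut at about 8.5% in these data, passing the limit was not always enough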;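 also: compound pretreatment 18-22 h then 72 h combined with doxorubicin; 0% = doxorubicin alone and 100% = vehicle without doxorubicin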); conditions: H69AR viability with doxorubicin, CellTiter-Glo luminescence; at 10 µM; stronger effect = higher value
[4] = viability of HCT116 without oncogenic beta-catenin – human colon tumor cells, pilot screen (AID 823;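 active = cell viability at or below a set limit in both duplicate runs, the limit being the all-compound median minus 4 SD, cut at about 23% in these data, passing the limit was not always enough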;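 also: 0% = wells killed by 20 µM Hyamine and 100% = untreated DMSO cell wells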); conditions: HCT116 beta-catenin knockout viability, CellTiter-Glo, 60 h; at 10 µM; stronger effect = lower value
[5] = viability of PTEN-null HCT116 cells – cell-based, HCT116 clonal line, CellTiter-Glo, pilot screen (AID 824;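 active = viability at or below 27.92% in each of two runs, the all-compound median minus 4 SD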;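 also: 0% = 20 µM Hyamine control and 100% = vehicle cell control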); conditions: HCT116 PTEN-deleted viability, 60 h, at 10 µM, stronger effect = lower value
[6] = RAM pathway blockade in budding yeast – dse1pr::URA3 reporter, 5-FOA selection, pilot screen (AID 869);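 also: 0% = DMSO wells with no growth and 100% = 10 µM 1-NA-PP1 with full growth; RAM network block rescues cells from 5-FOA so hits raise OD615 growth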; conditions: S. cerevisiae dse1pr::URA3 5-FOA growth, OD615, 2 d; at 10 µM; stronger effect = higher value; strain carries analog-sensitive mutant Cbk1 kinase
[7] = RAM signaling pathway blockade in yeast – S. cerevisiae, Pdr1DBD-CYC8 efflux-inhibited sensitized strain, primary screen (AID 1298;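 active = RAM network inhibition above 8.4% in each of two replicates, 3 SD over the compound average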;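 also: 0% = DMSO untreated cells without growth and 100% = 10 µM 1-NA-PP1 full growth; higher means more yeast growth rescued from 5-FOA killing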); conditions: S. cerevisiae cbk1-as DSE1-URA3 strain, 5-FOA growth OD615, 2 d; at 50 µM; stronger effect = higher value

O=C(CC1SC(=Nc2ccccc2)N(CCCO)C1=O)Nc1ccc(Cl)cc1 (configuration not stated)
inactive: growth inhibition [1] -6.75% | growth inhibition [2] -7.97% | viability increase [3] -6.7% | viability [4] 48.1% | viability [5] 42.1% | inhibition [6] 0.52% | RAM network inhibition [7] 1.29%

CCOC(=O)Cn1c(=O)oc2cc(S(=O)(=O)N3CCN(c4ccccn4)CC3)ccc21
inactive: growth inhibition [1] 10.4% | growth inhibition [2] 6.56% | viability increase [3] -2.64% | viability [4] 96.3% | viability [5] 99.5% | inhibition [6] 0.75% | RAM network inhibition [7] 3.64%

O=C(Cn1ncc2c(=O)oc3ccccc3c21)NCC1COc2ccccc2O1 (configuration not stated)
inactive: growth inhibition [1] 4.09% | growth inhibition [2] -10.9% | viability increase [3] -1.36% | viability [4] 103% | viability [5] 98.2% | inhibition [6] 2.72% | RAM network inhibition [7] 3.56%

O=C(c1ccccc1)N1CCn2c(nc3ccccc32)C1
inactive: growth inhibition [1] 3.33% | growth inhibition [2] 2.58% | viability increase [3] -0.73% | viability [4] 98.2% | viability [5] 98.2% | inhibition [6] 0.5% | RAM network inhibition [7] 6.85%

COc1ccccc1NC(=O)c1ccc(S(=O)(=O)N(C)C)cc1
inactive: growth inhibition [1] 0.34% | growth inhibition [2] 6.62% | viability increase [3] -0.55% | viability [4] 108% | viability [5] 105% | inhibition [6] 2.33% | RAM network inhibition [7] -1.21%

COc1cc(C2C3=C(CC(c4ccco4)CC3=O)Nc3ccccc3N2C(C)=O)cc(OC)c1OC (configuration not stated)
inactive: growth inhibition [1] -0.74% | growth inhibition [2] 8.4% | viability increase [3] -3.38% | viability [4] 91.8% | viability [5] 89% | inhibition [6] 1.3% | RAM network inhibition [7] 6.7%

CCOc1ccc(N2CCCCn3c2nc2c3c(=O)[nH]c(=O)n2C)cc1
inactive: growth inhibition [1] -21.9% | growth inhibition [2] -16.5% | viability increase [3] -1.1% | viability [4] 97.8% | viability [5] 98% | inhibition [6] 1.5% | RAM network inhibition [7] 2.47%

COc1ccccc1C(=O)N1CCN(c2cccc(Cl)c2)CC1
inactive: growth inhibition [1] -9.06% | growth inhibition [2] -12.8% | viability increase [3] -4.63% | inhibition [6] 2.75% | RAM network inhibition [7] 2.22%
active: viability [4] 15.4% | viability [5] 20%

C=CCOc1ccc(/C(O)=C2/C(=O)C(=O)N(CCCn3ccnc3)C2c2cccs2)cc1 (configuration not stated)
inactive: growth inhibition [1] -13.8% | growth inhibition [2] 0.445% | viability increase [3] 1.46% | viability [4] 95.2% | viability [5] 98.6% | inhibition [6] -0.285% | RAM network inhibition [7] 1.02%

Cc1cc(C)n(Cc2ccccc2F)c(=O)c1C#N
inactive: growth inhibition [1] -7.71% | growth inhibition [2] -16.5% | viability increase [3] -1.4% | viability [4] 105% | viability [5] 96.9% | inhibition [6] 0.375% | RAM network inhibition [7] 4.95%

Cc1ccc(C(=O)NCc2ccc(Cl)c(Cl)c2)o1
inactive: growth inhibition [1] -3.73% | growth inhibition [2] 4.06% | viability increase [3] 0.03% | viability [4] 98% | viability [5] 98.5% | inhibition [6] 0.67% | RAM network inhibition [7] 1.28%

Cc1cc(C)n(S(=O)(=O)c2ccc(Cl)c(Cl)c2Cl)n1
inactive: growth inhibition [1] -8.03% | growth inhibition [2] 4.29% | viability increase [3] -4.34% | viability [4] 86% | viability [5] 84.6% | inhibition [6] 1.17% | RAM network inhibition [7] 3.65%

C/C(=C1/SC(N2CCOCC2)=NC1=O)c1ccc(Br)cc1
inactive: growth inhibition [1] -1.67% | growth inhibition [2] 3.21% | viability increase [3] -1.99% | viability [4] 94.5% | viability [5] 101% | inhibition [6] 1.26% | RAM network inhibition [7] 0.72%

Nc1sc2c(c1C(=O)NC1CCS(=O)(=O)C1)CCCC2 (configuration not stated)
inactive: growth inhibition [1] -5.31% | growth inhibition [2] -3.38% | viability increase [3] 0.13% | viability [4] 93.3% | viability [5] 99.1% | inhibition [6] 1.67% | RAM network inhibition [7] 3.3%

Nc1ccccc1SCc1cn2cccnc2n1
inactive: growth inhibition [1] 1.29% | growth inhibition [2] 12% | viability increase [3] -2.43% | viability [4] 109% | viability [5] 98% | inhibition [6] 2.13% | RAM network inhibition [7] 3.55%

Cc1ccc(C(=O)Nc2ccc(S(=O)(=O)N3CCN(C)CC3)cc2)o1
inactive: growth inhibition [1] -8.11% | growth inhibition [2] -0.785% | viability increase [3] -0.32% | viability [4] 104% | viability [5] 103% | inhibition [6] 1.32% | RAM network inhibition [7] 3.17%

CCCN1Cc2cccc(C(=O)N3CCN(c4cc(Cl)ccc4C)CC3)c2C1=O
inactive: growth inhibition [1] 1.4% | growth inhibition [2] -10.8% | viability increase [3] -0.17% | viability [4] 70.5% | viability [5] 66.7% | inhibition [6] 0.375% | RAM network inhibition [7] 1.65%

O=C(NC1CCCCCCC1)c1ccc(CNc2c(N3CCOCC3)c(=O)c2=O)cc1
inactive: growth inhibition [1] 1.56% | growth inhibition [2] 8.42% | viability increase [3] 0.25% | viability [4] 100% | viability [5] 95.6% | inhibition [6] 0.71% | RAM network inhibition [7] 0.92%

CC1=C(C(=O)OCC2CCCO2)C(c2ccccc2)NC(=O)N1 (configuration not stated)
inactive: growth inhibition [1] -9.26% | growth inhibition [2] -17.9% | viability increase [3] -0.06% | viability [4] 103% | viability [5] 99.8% | inhibition [6] 1.33% | RAM network inhibition [7] -0.93%

CCCCOC(=O)CCc1n[nH]c(=O)[nH]c1=O
inactive: growth inhibition [1] -11.1% | growth inhibition [2] -17.6% | viability increase [3] -1.14% | viability [4] 99.8% | viability [5] 99% | inhibition [6] 2.12% | RAM network inhibition [7] 2.93%

CCOC(=O)C1CCCN(c2cc(=O)n(-c3ccccc3Cl)c(=O)[nH]2)C1 (configuration not stated)
inactive: growth inhibition [1] -3.86% | growth inhibition [2] -18.9% | viability increase [3] -1.99% | viability [4] 89.7% | viability [5] 94.5% | inhibition [6] 1.53% | RAM network inhibition [7] 0.31%

O=C(CCS(=O)(=O)c1cccc2nonc12)NCCc1ccccc1Cl
inactive: growth inhibition [1] -1.5% | growth inhibition [2] -9.76% | viability increase [3] -5.15% | viability [4] 91.2% | viability [5] 82.9% | inhibition [6] 1.33% | RAM network inhibition [7] 4.14%

O=C(CC1Sc2ncnn2C1=O)Nc1ccc(Br)cc1 (configuration not stated)
inactive: growth inhibition [1] -5.64% | growth inhibition [2] -9.71% | viability increase [3] -1.23% | viability [4] 106% | viability [5] 100% | inhibition [6] 1.93% | RAM network inhibition [7] 5.71%

CCCc1n[nH]c2c1C(=O)CC(C)(C)C2
inactive: growth inhibition [1] -9.08% | growth inhibition [2] -9.82% | viability increase [3] -1.76% | viability [4] 95.6% | viability [5] 102% | inhibition [6] 0.98% | RAM network inhibition [7] 2.76%

CCCCC(CC)CNC(=O)c1[nH]c(C)c(C(C)=O)c1C (configuration not stated)
inactive: growth inhibition [1] 9.77% | growth inhibition [2] -2.26% | viability increase [3] -1.78% | viability [4] 41.7% | viability [5] 63.8% | inhibition [6] 1.91% | RAM network inhibition [7] 1.29%

O=C(CCS(=O)(=O)c1cccc2nonc12)NC1CCCCCC1
inactive: growth inhibition [1] -7.86% | growth inhibition [2] -9.46% | viability increase [3] -4.43% | viability [4] 86.7% | viability [5] 84.5% | inhibition [6] 0.855% | RAM network inhibition [7] 0.93%

O=c1nc(-c2ccccc2)cn[nH]1
inactive: growth inhibition [1] -4.61% | growth inhibition [2] -4.27% | viability increase [3] -0.11% | viability [4] 101% | viability [5] 105% | inhibition [6] 1.29% | RAM network inhibition [7] 2.6%

O=C(CSc1nc2ccccc2c(=O)[nH]1)N1CCCCC1
inactive: growth inhibition [1] -16.2% | growth inhibition [2] -5.08% | viability increase [3] -2.69% | viability [4] 98.7% | viability [5] 84.7% | inhibition [6] 0.395% | RAM network inhibition [7] -0.51%

COc1ccc(NS(=O)(=O)c2ccc(OC)c(OC)c2)cc1OC
inactive: growth inhibition [1] -7.13% | growth inhibition [2] 4.59% | viability increase [3] 0.52% | viability [4] 92% | viability [5] 90.7% | inhibition [6] 0.335% | RAM network inhibition [7] 0%

COc1ccc(-c2nc3cnccn3c2Nc2ccc3c(c2)OCO3)cc1
inactive: growth inhibition [1] -10.7% | growth inhibition [2] 3.96% | viability increase [3] -6.6% | viability [4] 70.9% | viability [5] 62.8% | inhibition [6] -0.105% | RAM network inhibition [7] 0.16%

CCN(c1ccccc1)c1cc(C)nc2ncnn12
inactive: growth inhibition [1] -18% | growth inhibition [2] -1.56% | viability increase [3] -3.24% | viability [4] 96.7% | viability [5] 94.9% | inhibition [6] 1.6% | RAM network inhibition [7] 4.57%

Cc1onc(-c2ccccc2Cl)c1C(=O)NCCN1Cc2ccccc2C1=O
inactive: growth inhibition [1] -0.695% | growth inhibition [2] 4.3% | viability increase [3] -4.11% | viability [4] 102% | viability [5] 90.5% | inhibition [6] 0.375% | RAM network inhibition [7] 0.31%

COc1ccc(C2C(C(=O)Nc3cc(C)on3)c3ccccc3C(=O)N2C)cc1 (configuration not stated)
inactive: growth inhibition [1] 2.9% | growth inhibition [2] -2.79% | viability increase [3] -1.73% | viability [4] 101% | viability [5] 101% | inhibition [6] 1.46% | RAM network inhibition [7] 0.37%

C=CCn1c(-c2ccc(N)cc2)nc2ccccc21
inactive: growth inhibition [1] -6.82% | growth inhibition [2] 3.25% | viability increase [3] -3.72% | viability [4] 93.3% | viability [5] 80.1% | inhibition [6] 1.5% | RAM network inhibition [7] 1.23%

CC1CCN(C(=O)c2ccc(NC(=O)C3CCCO3)cc2)CC1 (configuration not stated)
inactive: growth inhibition [1] -31.4% | growth inhibition [2] -18.3% | viability increase [3] -0.41% | viability [4] 96.4% | viability [5] 94.3% | inhibition [6] 1.26% | RAM network inhibition [7] 3.59%

COc1cc(C2NC(=O)NC(C)=C2C(=O)OCc2ccc(C)cc2)cc(OC)c1O (configuration not stated)
inactive: growth inhibition [1] -12.9% | growth inhibition [2] -10.8% | viability increase [3] 3.29% | viability [4] 89.9% | viability [5] 82.1% | inhibition [6] 0.03% | RAM network inhibition [7] 0.58%
